# Compounds with a hit are over-represented: about 5.8% of the library has one in this group of screens.
# Cav32 inh = human Cav3.2 channel inhibition, primary screen | O95180 | Cav3.2-expressing cells, Fluo-4 calcium fluorescence FDSS; hits give low values | B-score at 10 µM | hit rate 4% among 100,000 | AID 449739;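 active = single-dose well whose peak fluorescence ratio is a statistical outlier from its plate by either plate-standardised score or position-corrected B-score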
# Pyk2 oligo antag = Pyk2 (human) oligomerization antagonism; Q293 cells, Pyk2 FERM NanoBiT luminescence; hits give low values; hit rate 0.83% among 99,000; AID 1347419; z-score (the deposit names both 25 µM and 10 µM);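 active = Z-score of -3 or lower, scaled per plate to the spread of control and sample wells; inactive = z-score above -3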;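 also: negative z-score means lost luminescence so less FERM oligomerization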
# Target sequence (Q14289 whole entry, looked up): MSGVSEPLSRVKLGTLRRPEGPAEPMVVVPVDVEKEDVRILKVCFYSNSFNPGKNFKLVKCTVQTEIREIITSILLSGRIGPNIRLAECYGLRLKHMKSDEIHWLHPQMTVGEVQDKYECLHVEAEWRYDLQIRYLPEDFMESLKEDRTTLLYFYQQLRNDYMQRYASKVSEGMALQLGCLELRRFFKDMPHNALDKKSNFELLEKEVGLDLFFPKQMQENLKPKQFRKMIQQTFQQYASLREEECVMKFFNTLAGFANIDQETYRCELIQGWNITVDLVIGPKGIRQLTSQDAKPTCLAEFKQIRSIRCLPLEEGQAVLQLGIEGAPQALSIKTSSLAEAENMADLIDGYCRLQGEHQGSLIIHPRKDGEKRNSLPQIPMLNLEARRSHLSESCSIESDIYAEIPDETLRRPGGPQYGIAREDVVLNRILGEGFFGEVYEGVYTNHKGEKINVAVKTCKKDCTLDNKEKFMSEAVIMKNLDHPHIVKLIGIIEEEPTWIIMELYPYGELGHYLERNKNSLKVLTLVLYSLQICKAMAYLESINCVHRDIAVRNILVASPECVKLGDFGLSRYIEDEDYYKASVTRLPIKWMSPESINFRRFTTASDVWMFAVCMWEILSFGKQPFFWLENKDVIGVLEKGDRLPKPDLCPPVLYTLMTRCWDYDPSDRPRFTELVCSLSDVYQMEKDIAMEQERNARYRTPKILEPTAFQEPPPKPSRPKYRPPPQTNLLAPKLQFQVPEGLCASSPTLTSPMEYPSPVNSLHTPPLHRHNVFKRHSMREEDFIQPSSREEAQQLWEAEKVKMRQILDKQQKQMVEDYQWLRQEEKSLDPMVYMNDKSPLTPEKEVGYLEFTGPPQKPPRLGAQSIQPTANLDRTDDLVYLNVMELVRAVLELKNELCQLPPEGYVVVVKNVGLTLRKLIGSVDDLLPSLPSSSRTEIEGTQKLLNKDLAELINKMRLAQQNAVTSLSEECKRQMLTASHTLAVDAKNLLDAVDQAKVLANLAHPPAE
# FAK inh = FAK (human) kinase inhibition. biochemical FAK kinase activity assay. inhibition, %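 (tested at 7 µM)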. hit rate 0.84% among 97,000; in the data active = inhibition above about 19%;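 also: 0% = DMSO and 100% = reference compound high control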
# PLK1 kinase inh = blocks human PLK1 kinase activity; hit rate 0.53% among 97,000; recombinant PLK1 kinase, TR-FRET peptide phosphorylation; inhibition, % at 10 µM;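 active = inhibition of 50% or more in the single-concentration screen; inactive = inhibition below 50%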;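 also: 0% = DMSO max control and 100% = H-89 dihydrochloride min control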
# PLK1 PBD inh = inhibitors of human Plk1 polo box domain binding; P53350; Plk1 PBD phosphopeptide binding, fluorescence polarization; inhibition, %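 (tested at about 20 µM)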; hit rate 0.13% among 97,000; AID 693; in the data active = inhibition above about 34%, passing the limit was not always enough
# Rev-RRE block = inhibitors of HIV-1 Rev-RRE RNA interaction; P05866; Rev peptide-RRE RNA binding, FRET; inhibition, % at 8 µM; hit rate 0.79% among 97,000;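 active = inhibition above the screen-wide mean plus 3 SD, cut at about 35% in these data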;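 also: 0% = median DMSO wells and 100% = median Neomycin B control wells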
#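 assay system = Cy5-tagged RRE RNA duplex with fluorescein-tagged Rev peptide | incubation = 5 + 15 min at 25 °C | also added = labelled Rev peptide | measure = % inhibition of FRET ratio versus controls | benchmarks = DMSO wells as 0% and neomycin B wells as 100% inhibition | measured by = FRET fluorescence readout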
# Starred values were filed as active, the others as inactive; · = no result given; [ ] = remark or other dose.
SMILES,Cav32 inh,Pyk2 oligo antag,FAK inh,PLK1 kinase inh,PLK1 PBD inh,Rev-RRE block
Cc1ccnc(NS(=O)(=O)c2ccc(NC(=O)c3c(-c4ccccc4Cl)noc3C)cc2)n1,-0.38,0.28,-1.6,-7.3,2.0,1.7
Cc1ccc(CNC(=O)C2CCN(S(=O)(=O)c3cccs3)CC2)o1,0.191,1.29,4.6,-0.7,9.9,3.0
c1ccc(-c2cn3c(n2)-c2ccccc2C3)cc1,·,0.35,·,·,·,·
CCOC(=O)/C=c1\s/c(=C\c2c(OC)ccc3ccccc23)c(=O)n1CC(=O)NCC1CCCO1 (stereo unspecified),-5.68*,-2.55,-1.1,-8.1,-1.6,19.6
CCCCCCn1c(COc2ccccc2F)nnc1SCC(=O)N1c2ccccc2NC(=O)C1(C)C,-5.92*,0.02,-8.5,-2.5,13.8,-2.3
CC(C)C[C@H](NC(=O)OC(C)(C)C)c1nnc(SCc2ccccc2)o1,-4.81*,-0.88,0.9,0.4,-13.8,5.1
O=C1C(O)=C(O)C(=O)c2ccccc21,-0.639,·,·,·,·,·
CCCn1c(CCC(=O)Nc2ccccc2Cc2ccccc2)nc2cc(S(=O)(=O)N3CCOCC3)ccc21,-9.59*,0.52,0.0,-7.4,-7.2,4.6
CN(Cc1ccc(-n2cccn2)cc1)C(=O)c1cnn2c1NC(c1ccco1)CC2C(F)(F)F (stereo unspecified),-7.65*,-0.26,-5.5,-11.2,15.4,12.8
N#CC1=C(N)C(C#N)(C#N)[C@H](c2c(F)cccc2F)[C@H]2CC3(CC=C12)OCCO3,-0.363,-1.82,-1.4,-8.1,-0.1,55.9*
Cc1ccc(NC(=O)C(c2ccc(Cl)cc2)N2CCCCC2)cc1 (stereo unspecified),-7.02*,-1.28,-7.3,-9.7,-16.1,7.1
COc1ccccc1NC(=O)N(Cc1ccc2c(c1)OCO2)Cc1nc2ccccc2c(=O)[nH]1,0.593,-4*,-2.1,-6.1,-1.1,15.1
Cc1cc(C)cc(N(CC(=O)NCCSc2ccccn2)S(=O)(=O)c2ccccc2)c1,-2.98,-2.46,2.8,-9.7,-12.0,8.5
CCc1ccccc1NC(=O)c1cc2sccc2n1C,-2.43*,·,4.6,-16.5,-3.4,0.9
COc1ccc(CNc2oc(Cc3cccc4ccccc34)nc2C#N)cc1,-7.01*,-0.65,-5.9,-2.4,-9.0,9.7
CC(c1ccccc1)C1C(C#N)=C(N)SC(N)=C1C#N (stereo unspecified),-5.03*,-0.29,2.1,48.4,3.0,1.2
C=C1CCN([C@H](C(=O)NCc2ccco2)C(C)C)S(=O)(=O)c2ccccc21,0.465,·,·,·,·,·
CCCCOc1ccc(N2C(=O)CC(NCCc3ccc(S(N)(=O)=O)cc3)C2=O)cc1 (stereo unspecified),-0.3,1.25,-2.0,-0.2,-24.2,3.0
COc1ccc(CCNC(=O)COC(=O)c2ccco2)cc1OC,-0.00561,0.56,-7.4,-4.7,14.8,3.5
CCCOC(=O)C1C2C=CC(C3CC23)C1C(=O)OCC(=O)c1ccccc1 (stereo unspecified),-5.46*,-0.65,-0.4,-7.4,24.1,0.0
COCCn1c(SCC(=O)Nc2nnc(C)s2)nnc1-c1c[nH]c2ccccc12,0.0663,-0.31,2.2,-8.3,-10.8,2.4
Cc1ccc(CN(C(=O)Cn2nnc3ccccc32)C(C(=O)NCc2ccco2)c2ccc(C)o2)cc1 (stereo unspecified),-0.709,-2.16,2.1,-14.8,10.8,-2.3
Cc1[nH]nc2c1C1(CCC(c3ccccc3)CC1)C(C#N)=C(N)O2 (stereo unspecified),-0.174,-0.11,6.1,59.7*,-34.9,11.0
CCOC(=O)Cn1c(=O)oc2cc(S(=O)(=O)Nc3ccc(N(CC)CC)cc3C)ccc21,-2.65,·,-1.9,-7.8,18.2,10.8
Cc1nc2ccccc2c2oc(C(=O)NCC3COc4ccccc4O3)cc12 (stereo unspecified),-5.33*,·,·,·,·,·
SMILES,Cav32 inh,Pyk2 oligo antag,FAK inh,PLK1 kinase inh,PLK1 PBD inh,Rev-RRE block
Cc1cc(C)nc(NN2C(=O)/C(=C/c3ccc(O)cc3)SC2=S)n1,-3.01,-3.55*,1.4,1.3,-71.6,58.4*
Cc1ccc(C(C(=O)NC2CCCC2)N(C(=O)Cc2cccs2)c2ccc(C)c(C)c2)o1 (stereo unspecified),-2.31*,-2.3,5.8,-4.8,26.4,-0.5
CN(C(=O)c1ccc(Cl)c(S(=O)(=O)N2CCOCC2)c1)c1ccccc1C(=O)O,1.42,1.32,7.5,-6.7,19.5,5.5
CC(C)(C)OC(=O)NCCc1nnc(SCc2c(Cl)cccc2Cl)o1,-3.77,-1.76,1.9,-12.7,-23.9,10.3
O=C(CNCC1CCCO1)Nc1ccccc1N1CCOCC1 (stereo unspecified),0.82,1.32,4.6,-8.0,-15.3,5.2
CN1C=CC2=C(C#N)C(N)C(C#N)(C#N)C(c3ccccc3)C2C1 (stereo unspecified),·,-3.66*,2.6,3.7,-14.0,64.3*
CCn1c(SCC(=O)c2ccccc2)nnc1-c1cccs1,-0.0254,-0.32,0.7,-6.3,10.3,-3.0
O=C(CSCc1ccc(Cl)cc1)Nc1cccc(C(=O)Nc2ccccc2C(=O)O)c1,-6.86*,-0.93,3.3,-2.4,1.1,10.5
CCCOc1ccc(C2c3c(oc4ccccc4c3=O)C(=O)N2CCCN2CCOCC2)cc1 (stereo unspecified),-0.847,0.05,2.0,-18.6,-11.8,5.9
CCNc1ccc(Br)cc(C(=O)/C=C/c2ccc3c(c2)OCO3)c1=O,-0.349,-0.02,8.6,3.8,-9.1,27.2
CCN(CCNC(=O)c1ccc2nc(-c3ccccc3NC(C)=O)c(=O)[nH]c2c1)c1ccccc1,0.707,·,-0.1,-9.7,-3.9,-1.1
CCC(=O)N(CCC(c1ccco1)c1ccccc1OC)Cc1cccs1 (stereo unspecified),-5.78*,0.58,0.6,-8.5,18.9,3.6
O=C(Nc1ccccc1Cl)c1cc(S(=O)(=O)N2CCCCC2)ccc1N1CCOCC1,-6.25*,-0.51,-2.3,-7.0,-2.7,8.8
Cc1nn(-c2c(Cl)cc(Cl)cc2Cl)c(=O)c2ccccc12,-4.97*,-0.49,0.1,-10.9,-36.7,9.4
Cn1c2ccc(CC(=O)O)cc2c2cc(CC(=O)O)ccc21,0.35,1.08,-1.3,10.6,5.4,-0.6
CCn1c2ccccc2c2nnc(SCCCn3c(=O)[nH]c4ccccc43)nc21,-1.07,-3.47*,-0.3,-9.1,11.3,-3.1
CCc1ccc(OCCNC(=O)c2cccs2)cc1,-5.93*,-0.02,0.6,-3.3,-2.4,6.2
CCSC1=N/C(=C\c2ccc(-c3ccccc3[N+](=O)[O-])o2)C(=O)S1,0.128,-0.17,-3.1,-8.2,-11.9,53.9*
FC(F)Sc1ccc(Nc2ncnc3nc[nH]c23)cc1,-0.235,0.27,9.7,60.1*,9.5,-3.5
COc1cc(-c2cn(S(=O)(=O)c3cccc4nsnc34)nc2N)cc(OC)c1OC,0.0632,0.77,-1.3,-5.6,17.3,3.0
CC(=O)N(C)C1=C(O)c2ccccc2C(=O)C1=O,-0.968,0.19,10.3,-11.0,2.6,7.8
